Only some compounds are listed: those with a hit (about 3.1% of all), similar ones and a draw of the others.
CHO parental Ca – signal in parental CHO cells, OX1R antagonist counter-screen; parental CHO-K1, ATP-induced calcium, Fluo-8 fluorescence; inhibition, % at 5.6 µM; 0.63% of 330,000 active; AID 463079;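 active = inhibition above that plate's mean sample inhibition plus 3 SD, cut at about 26% in these data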;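 note: 0% = ATP-challenged DMSO wells and 100% = DMSO wells without ATP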
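Material – parental CHO cells · Reagent – ATP stimulus · Compound – single nominal dose of 5.6 µM per compound · Detection – Fluo-8 fluorescence · Read-out basis – percent inhibition of calcium signal · Controls – ATP-challenged DMSO wells low, unchallenged DMSO wells high · Repeats – no replicates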
OX1R antag-1 – human HCRTR1 antagonism; O43613; CHO/OX1R cells, Fluo-8 calcium fluorescence, orexin A; inhibition, % at 5 µM; 0.43% of 330,000 active; AID 434989;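 active = inhibition above its plate's threshold, mean inhibition of all tested compounds on the plate plus 3 SD, cut at about 37% in these data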;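 note: 0% = orexin A challenge wells and 100% = SB-334867-A antagonist wells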
OX1R antag-2 – blocks the human orexin 1 receptor; 1.8% of 330,000 active; AID 485270; OX1R-expressing cells, FRET antagonist read-out; inhibition, % at 6.6 µM; in the data active = inhibition mostly above about 38%, no sharp cut-off; inactive = mostly below about 40%;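 note: 0% = agonist challenge alone and 100% = reference antagonist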
GPR7 antag – blocks human GPR7 receptor signaling; P48145; GPR7-expressing cells, fluorescence antagonist assay; inhibition, % at 4.4 µM; 1.1% of 290,000 active; AID 1861; in the data active = inhibition above about 16%, passing the limit was not always enough;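 note: cells stimulated with the agonist NPW; 0% = agonist with vehicle and 100% = vehicle without agonist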
Target sequence (P48145 whole entry, looked up): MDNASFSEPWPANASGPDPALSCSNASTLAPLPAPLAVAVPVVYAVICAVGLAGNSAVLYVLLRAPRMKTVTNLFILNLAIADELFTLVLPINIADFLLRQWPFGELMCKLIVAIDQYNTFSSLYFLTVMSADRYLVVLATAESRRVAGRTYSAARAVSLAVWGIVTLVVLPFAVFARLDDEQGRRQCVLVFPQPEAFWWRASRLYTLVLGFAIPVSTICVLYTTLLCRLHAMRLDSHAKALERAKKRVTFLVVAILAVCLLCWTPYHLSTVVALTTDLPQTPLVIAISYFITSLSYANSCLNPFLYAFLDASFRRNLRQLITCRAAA
GalR3 antag – antagonists of human GalR3. O60755. HEK293 GalR3-CNG cAMP membrane potential fluorescence; galR3 body fused to GalR1 C-terminus. inhibition, % at 3 µM. 0.44% of 360,000 active;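 active = inhibition above the screen-wide average plus 3 SD, cut at about 13% in these data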;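 note: forskolin and galanin both at EC90 stimulate the cells; cAMP rise reported by CNG channel membrane potential dye signal; 0% = forskolin plus galanin with DMSO and 100% = forskolin alone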
Target sequence (O60755 1-299 limits assumed): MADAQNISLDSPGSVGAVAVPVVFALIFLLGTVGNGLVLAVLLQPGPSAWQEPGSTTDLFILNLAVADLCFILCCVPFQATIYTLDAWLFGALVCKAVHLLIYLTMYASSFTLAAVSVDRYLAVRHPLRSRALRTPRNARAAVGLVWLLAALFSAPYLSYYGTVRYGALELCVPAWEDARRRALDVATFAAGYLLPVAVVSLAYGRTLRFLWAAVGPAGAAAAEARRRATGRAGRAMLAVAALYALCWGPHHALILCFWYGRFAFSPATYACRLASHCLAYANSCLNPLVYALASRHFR
GPR7 antag cf – confirmation of human GPR7 antagonists. shares compounds with GPR7 antag. GPR7-expressing cells, calcium fluorescence antagonist mode. inhibition, % at 4.4 µM. 52% of 2,400 active. AID 1952; in the data active = inhibition above about 24%;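 note: stimulated with the GPR7 agonist NPW; 0% = agonist plus vehicle and 100% = vehicle alone without agonist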
MCHR1 antag – MCHR1 (human) antagonism in GPR7 counter-screen; shares compounds with GPR7 antag; MCHR1-expressing cells, fluorescence antagonist assay; inhibition, % at 4.4 µM; 62% of 2,400 active; AID 2148; in the data active = inhibition above about 22%;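 note: 0% = vehicle with agonist and 100% = vehicle without agonist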
OX1R Ca confirm – confirmation of human orexin 1 receptor antagonists; CHO/OX1R cells, orexin A calcium Fluo-8 fluorescence; inhibition, % at 5 µM; 38% of 1,100 active; AID 492963; shares compounds with OX1R antag-1; in the data active = inhibition above about 29%;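 note: 0% = agonist challenge alone and 100% = reference antagonist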
CHO Ca triplic – signal in parental CHO cells, OX1R antagonist counter-screen; shares compounds with OX1R antag-1; parental CHO-K1, ATP-induced calcium, Fluo-8 fluorescence; inhibition, % at 5.6 µM; 9.3% of 1,100 active; AID 492965;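 active = inhibition above a per-plate limit, the mean inhibition of that plate's test compounds plus 3 SD, cut at about 25% in these data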;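 note: 0% = ATP challenge with DMSO and 100% = DMSO without ATP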
* = called active by the depositor; x = not tested or not shown.

SMILES	CHO parental Ca	OX1R antag-1	OX1R antag-2	GPR7 antag	GalR3 antag	GPR7 antag cf	MCHR1 antag	others
COc1ccc(NC(=O)CSc2nc(N)cc(=O)[nH]2)cc1S(=O)(=O)N1CCCCC1	x	x	x	x	-2.9	x	x
Cc1ccccc1Nc1nc(N)nc(COC(=O)c2ccco2)n1	-10.9	-3.8	6.3	x	-1.8	x	x
COC(=O)CNC(=O)c1c(-c2ccccc2Cl)noc1C	-1.4	1.9	0.1	23.2*	-1.7	-1.4	2.0
Cc1cccc(CC(Cc2nc3ccccc3[nH]2)c2nc3ccccc3[nH]2)c1 (centres undefined)	16.2	36.2	6.6	13.4	-5.7	x	x	OX1R Ca confirm=18.9;CHO Ca triplic=-3.9
CCC(C)(C)NC(=O)c1ccc2c(c1)S(=O)(=O)c1ccccc1C2=O	-21.5	-36.8	61.5	-1.6	-2.5	x	x
COc1ccc(N(CC(=O)Nc2ccc(S(=O)(=O)N3CCOCC3)cc2)S(=O)(=O)c2ccccc2)cc1	8.1	6.7	9.1	1.2	0.3	x	x
Nc1ccc(-c2nc3ccc(-c4nc5ccccc5o4)cc3[nH]2)cc1	7.6	37.8	56.9	-5.7	-3.5	x	x	OX1R Ca confirm=12.3;CHO Ca triplic=-7.2
COc1ccc(C(=O)OCC(=O)NCC2CCCO2)cc1S(=O)(=O)N1CCCc2ccccc21 (centres undefined)	-11.2	-12.0	15.9	3.1	-5.7	x	x
O=C(CSc1ccc(S(=O)(=O)N2CCOCC2)cn1)Nc1ccc(F)c(F)c1	-3.8	34.9	21.1	x	-6.0	x	x	OX1R Ca confirm=21.6;CHO Ca triplic=17.9
Cc1oc2c(C)c(O)ccc2c(=O)c1-c1cnn(-c2ccccc2)c1	-1.7	-6.1	7.7	28.5*	-3.7	19.1	3.1
Brc1ccccc1-n1nnc(-c2nccs2)n1	-11.9	45.2	22.2	-14.8	-5.8	x	x	OX1R Ca confirm=7.4;CHO Ca triplic=-7.7
COc1cc(OC)c(OC)cc1CCC(C)NCCC(c1ccccc1)c1ccccc1 (centres undefined)	-1.4	-21.0	3.8	60.1*	-13.7	54.9*	48.9*
COc1ccc(C)cc1N(C(=O)c1ccco1)C(C(=O)NC1CCCC1)c1cc(OC)c(OC)c(OC)c1 (centres undefined)	-13.5	-18.2	28.8	42.9*	-7.8	38.1*	23.6*
CCN(Cc1ccccc1)C(c1ccccn1)c1nnnn1C(C)(C)CC (centres undefined)	-11.6	9.5	15.4	21.9*	-10.4	25.3*	55.9*
C/C(CC(=O)Nc1ccc(N(C)C)cc1)=N\NC(=O)c1ccc([N+](=O)[O-])cc1	x	x	x	26.9*	-8.0	7.0	1.6
COc1cc(/C=C(\C#N)c2nc3ccccc3o2)ccc1O	22.9	34.1	16.7	26.1*	-6.7	35.6*	46.4*	OX1R Ca confirm=56.1*;CHO Ca triplic=55.7*
O=C(Nc1csc([N+](=O)[O-])c1)Nc1ccccc1Cl	3.4	35.4	44.5	41.0*	2.4	50.6*	62.3*	OX1R Ca confirm=1.2;CHO Ca triplic=41.9*
Cc1ccc(C(=O)CSC2=C(C#N)C(c3ccco3)CC(=O)N2)c(C)c1 (centres undefined)	20.4	35.6	12.9	40.5*	-3.5	70.6*	63.7*	OX1R Ca confirm=38.9*;CHO Ca triplic=10.5
CC(=O)[C@@]1(O)[C@H](C)CC2C3CC=C4CC(OP(=O)(O)O)CC[C@]4(C)C3CC[C@@]21C (some centres undefined)	-7.4	-9.4	-0.5	28.4*	-9.4	-6.8	8.1
Cc1ccccc1OCC(=O)NS(=O)(=O)c1ccc(Cl)cc1	-8.2	-24.2	20.6	-0.9	0.8	x	x
Cc1cc(NC(=O)COC(=O)c2oc3c(Cl)cccc3c2C)no1	-10.8	5.7	5.3	27.1*	-11.6	22.1	36.6*
CSc1cc(C)c(OCC(=O)Nc2ccc(NC(C)=O)cc2)c(C)c1	-9.2	27.5	34.5	2.2	-7.5	x	x	OX1R Ca confirm=13.8;CHO Ca triplic=-0.7
CCCCCc1ccc(OCCCC[n+]2ccc(C)cc2)c(CCCCC)c1	21.3	40.3*	13.6	23.9*	6.5	70.2*	78.8*	OX1R Ca confirm=16.4;CHO Ca triplic=11.2
CCC(C)c1ccc(N(C(=O)c2ccco2)C(C(=O)NC2CCCC2)c2cccnc2)cc1 (centres undefined)	-28.6	-43.8	18.9	50.8*	-10.9	21.6	14.3
O=C(Nc1nc2c(F)cc(F)cc2s1)c1ccccn1	16.4	11.5	9.5	-2.9	-3.6	x	x
SMILES	CHO parental Ca	OX1R antag-1	OX1R antag-2	GPR7 antag	GalR3 antag	GPR7 antag cf	MCHR1 antag	others
CN(C)c1ccc(N=Nc2ccccc2C(=O)OCC(=O)N(C)C2CCCCC2)cc1	55.4*	-18.4	36.6	24.7*	-3.3	30.5*	76.1*
O=C(NCc1ncc(C(F)(F)F)cc1Cl)Nc1ccccc1	-14.6	-13.6	-10.2	-6.3	-1.5	x	x
CC1(C)C2CCC(C2)C1(C)NC(=O)CNCC1CCCCC1 (centres undefined)	-13.8	-20.0	15.9	32.6*	-8.6	38.2*	22.3*
O=C(c1ccccc1)c1c2c(cc3sc4ccccc4[n+]13)-c1cccc3cccc-2c13	28.6	44.8	12.4	21.3*	-4.4	17.8	31.5*	OX1R Ca confirm=35.7*;CHO Ca triplic=37.1*
CN(C)CCCNc1cc(C(C)(C)C)nc2c(-c3ccc(Cl)cc3)cnn12	12.9	30.9	9.4	9.6	-1.6	x	x	OX1R Ca confirm=25.0;CHO Ca triplic=-2.9
O=C(CNS(=O)(=O)c1ccc(Br)s1)NCCc1ccc(Cl)cc1	-7.4	20.9	21.1	25.3*	-3.7	2.6	33.9*	OX1R Ca confirm=-5.1;CHO Ca triplic=-3.4
COc1ccc(OCC(=O)Nc2ccc(S(=O)(=O)N3CCOCC3)cc2)cc1	-12.4	3.0	-9.4	-8.8	0.1	x	x
CCCCc1ccc(N/C(N)=N/c2nc(C)cc(C)n2)cc1	69.7*	89.0*	24.5	96.6*	40.7*	92.7*	102.9*
Cn1cnc([N+](=O)[O-])c1Sc1ccc(C(C)(C)C)cc1	-2.1	-1.2	-1.7	27.4*	-5.6	38.0*	26.3*
CCOc1ccccc1NC(=O)Cn1c(-c2ccc(Cl)cc2)noc1=O	-13.4	-19.3	20.1	3.5	-3.7	x	x
CCO[C@H]1OC(C(=O)NCc2ccccc2)=C[C@@H](c2ccc3c(c2)OCO3)[C@@H]1CCCO	-10.7	-8.9	19.7	32.8*	-3.7	18.4	15.7
Cc1nn(-c2ccccc2)c2sc(C(=O)NNC(=O)COc3cccc4ccccc34)cc12	-15.2	-28.9	10.8	19.6	-4.8	x	x
C=CCOc1cccc(C(=O)/C=C2/C(=O)Nc3ccccc32)c1	19.3	35.4	14.0	43.1*	-5.0	65.3*	80.6*	OX1R Ca confirm=20.6;CHO Ca triplic=18.9
O=C(COC(=O)c1ccc([N+](=O)[O-])o1)NCc1ccccc1	-12.4	5.3	26.1	x	-7.2	x	x
O=C(COC(=O)c1ccco1)NC1CCCc2ccccc21 (centres undefined)	0.7	-23.2	7.4	x	-0.7	x	x
O=C(NC1CCCCC1)C(c1ccccc1)N(Cc1ccco1)C(=O)Cn1cnc2ccccc21 (centres undefined)	x	x	x	22.4*	-6.0	17.1	14.1
O=C(NC1CCCC1)C(c1ccsc1)N(Cc1ccco1)C(=O)Cc1cccs1 (centres undefined)	-40.7	-35.4	24.5	43.9*	-5.3	43.1*	30.9*
O=C1CC2c3cc(Br)ccc3CCN2C(=O)CN1Cc1ccccc1 (centres undefined)	x	x	x	x	-7.7	x	x
